Test results as given in ChEMBL document CHEMBL1212828, “Synthesis and biological evaluation of novel pyrazole compounds” (Bioorg Med Chem, 2010).
The source made the active and inactive calls. No cut-off for these calls is given here.

Columns and labels:
THP-1 [1] = assay: Cytotoxicity against human THP1 cells assessed as reduction in cell viability; type: cell-based
How it was run: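 THP-1 cells in DMEM-F12 with 5% FBS, 24-well plates, pretreated 15 min with compound or DMSO vehicle, then stimulated with LPS 0.5 µg/mL plus IFN-γ 150 U/mL for 24 h. Death read as supernatant LDH (iodonitrotetrazolium formazan, 490 nm, fraction of Triton X-100 lysate); survival by MTT; MCP-1 by ELISA. Concentration effects by randomized block ANOVA; 8–11 independent experiments.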

SH-SY5Y = assay: Neuroprotective activity in human SH-SY5Y cells; type: functional, cell-based
How it was run: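 SH-SY5Y cells seeded at 2 × 10^5/mL in DMEM-F12 with 5% FBS; after 24 h medium replaced by supernatant of THP-1 cells stimulated 24 h with LPS + IFN-γ, or by medium containing 250 µM H2O2, with compound added at transfer. Cell death measured by LDH assay 72 h later; five independent experiments; randomized block ANOVA.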

[2] = biological target: T1, Prostaglandin G/H synthase 2 (Homo sapiens) (UniProt P35354); assay: Inhibition of human COX2 at 100 uM
T1 sequence (whole entry): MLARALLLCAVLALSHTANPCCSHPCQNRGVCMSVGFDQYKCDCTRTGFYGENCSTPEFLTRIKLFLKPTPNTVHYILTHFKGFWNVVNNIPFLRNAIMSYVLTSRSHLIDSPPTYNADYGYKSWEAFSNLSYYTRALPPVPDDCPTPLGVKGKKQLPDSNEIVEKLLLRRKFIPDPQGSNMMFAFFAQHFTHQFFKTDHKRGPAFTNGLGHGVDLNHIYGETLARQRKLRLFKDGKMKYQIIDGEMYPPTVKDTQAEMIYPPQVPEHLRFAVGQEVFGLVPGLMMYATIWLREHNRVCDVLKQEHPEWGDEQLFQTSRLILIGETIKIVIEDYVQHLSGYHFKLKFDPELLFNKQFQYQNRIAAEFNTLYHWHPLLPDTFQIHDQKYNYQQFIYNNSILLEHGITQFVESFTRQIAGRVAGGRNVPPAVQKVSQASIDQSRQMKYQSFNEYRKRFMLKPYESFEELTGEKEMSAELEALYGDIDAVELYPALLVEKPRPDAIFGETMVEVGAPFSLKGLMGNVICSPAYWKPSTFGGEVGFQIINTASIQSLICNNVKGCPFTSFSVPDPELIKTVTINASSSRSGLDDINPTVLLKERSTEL
How it was run: (§1)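 Screening kit with ovine COX-1 and human recombinant COX-2, run per manufacturer's protocol; percent inhibition of prostaglandin production measured for each isoform.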

THP-1 [3] = assay: Neuroprotective activity against LPS and IFN-gamma-stimulated neurotoxin production in human THP1 cell assessed as inhibition of THP1 cell secretion-induced toxicity to human SH-SY5Y cells after 72 hrs by MTT assay; type: functional, cell-based; conditions: THP-1, 72 h
How it was run: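 THP-1 cells pretreated 15 min with compound, then stimulated with LPS (0.5 µg/mL) plus IFN-γ (150 U/mL) for 24 h. Cell-free supernatant transferred to SH-SY5Y cells plated 24 h earlier (2 × 10^5 cells/mL). After 72 h, SH-SY5Y viability read by MTT (0.5 mg/mL, 1 h, 37 °C, OD570) or by LDH release (OD490, relative to Triton X-100 lysis). IC50 estimated.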

SH-SY5Y (Homo sapiens) = assay: Neuroprotective activity against LPS and IFN-gamma-induced human THP1 cell supernatant-induced death of human SH-SY5Y cells after 72 hrs by MTT assay; conditions: THP-1
[4] = biological target: T2, Prostaglandin G/H synthase 1 (Ovis aries) (UniProt P05979); assay: Inhibition of ovine COX1 at 100 uM; how it was run: as §1
T2 sequence (whole entry): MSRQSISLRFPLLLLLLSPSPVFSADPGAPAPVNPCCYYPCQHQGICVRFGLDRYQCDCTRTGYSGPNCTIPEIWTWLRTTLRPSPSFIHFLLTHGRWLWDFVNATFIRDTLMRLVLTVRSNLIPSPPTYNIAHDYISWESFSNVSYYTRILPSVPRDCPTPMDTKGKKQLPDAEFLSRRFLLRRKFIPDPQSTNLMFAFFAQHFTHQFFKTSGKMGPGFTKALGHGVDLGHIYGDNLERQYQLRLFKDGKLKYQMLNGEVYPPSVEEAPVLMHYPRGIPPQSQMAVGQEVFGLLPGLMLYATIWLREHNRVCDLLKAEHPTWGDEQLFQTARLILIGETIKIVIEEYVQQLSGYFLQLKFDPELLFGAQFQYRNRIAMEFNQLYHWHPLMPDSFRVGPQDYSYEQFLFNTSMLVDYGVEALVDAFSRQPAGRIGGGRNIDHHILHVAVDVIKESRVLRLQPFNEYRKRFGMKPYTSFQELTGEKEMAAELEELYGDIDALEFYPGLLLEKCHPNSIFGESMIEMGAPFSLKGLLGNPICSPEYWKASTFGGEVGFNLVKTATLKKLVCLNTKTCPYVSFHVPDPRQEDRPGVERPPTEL

THP-1 [5] = assay: Antiinflammatory activity in human THP1 cells assessed as reduction in LPS and IFN-gamma-induced MCP level after 24 hrs; type: functional, cell-based; conditions: Homo sapiens, THP-1, 24 h; read-out: IC50
How it was run: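 THP-1 cells (5 × 10^5 cells/mL, DMEM-F12 with 5% FBS) pretreated 15 min with compound or DMSO vehicle, then stimulated with 0.5 µg/mL LPS plus 150 U/mL IFN-γ. After 24 h, MCP-1 in cell-free medium measured by ELISA. IC50 estimated from concentration–response; randomized block ANOVA.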

Rattus norvegicus [6] = assay: Antiinflammatory activity in po dosed Wistar albino rat assessed as inhibition of formalin-induced paw edema after 3 hrs relative to control; type: functional
Rattus norvegicus [7] = assay: Antiinflammatory activity in Wistar albino rat assessed as inhibition of formalin-induced paw edema at 20 mg/kg, po administered 1 hr prior to formalin challenge measured after 3 hrs relative to control; type: functional
How it was run: (§2)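 Male Wistar rats, 180–200 g, groups of five; single oral dose 1 h before 2% formalin (0.1 mL) into subplantar left hind paw under light ether anaesthesia. Paw volume read by water plethysmometer at baseline and 1, 2, 3, 4 h; % inhibition = control (Vt−Vo) minus treated (Vt−Vo), over control, ×100. Means ± SEM; ANOVA with Student–Newman–Keuls.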

Rattus norvegicus [8] = assay: Toxicity in Wistar albino rat assessed as ulcerogenic activity at 300 mg/kg, po qd for 3 days; type: organism-based; parameters: dose 300 mg/kg, route oral; conditions: in vivo, 72 h
How it was run: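 Rats in groups of five, fasted 12 h with water ad libitum; oral dosing in two equal portions at 0 and 12 h for three days, 300 mg/kg per day; control given 1% gum acacia. Killed 6 h after last dose; stomach opened along greater curvature, saline-washed, inspected under 3× lens for hyperemia, hemorrhage, erosion or ulcer.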

Rattus norvegicus [9] = assay: Antiinflammatory activity in Wistar albino rat assessed as inhibition of formalin-induced paw edema at 20 mg/kg, po administered 1 hr prior to formalin challenge measured after 1 hr relative to control; type: functional; how it was run: as §2
Rattus norvegicus [10] = assay: Antiinflammatory activity in Wistar albino rat assessed as inhibition of turpentine oil-induced granuloma at 20 mg/kg, po qd for 7 days post turpentine oil challenge measured on day 8; type: functional
How it was run: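 In ether-anaesthetized male Wistar rats (five per group) a dorsal subcutaneous pouch is formed with 2 mL air, then 0.5 mL turpentine oil is injected. Oral dosing at 20 mg/kg starts 1 h before turpentine and continues 7 days. On day 8 the exudate is drawn by syringe and its volume recorded; % inhibition = (Vcontrol − Vtreated)/Vcontrol × 100.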

Rattus norvegicus [11] = assay: Antiinflammatory activity in Wistar albino rat sub-acute inflammatory model assessed as inhibition of formalin-induced paw edema at 20 mg/kg, po administered 1 hr prior to formalin challenge measured on day 1 relative to control; type: functional
How it was run: (§3)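 Male Wistar rats, 180–200 g, five per group, dosed orally 20 mg/kg daily for 7 consecutive days. Formalin (2%, 0.1 mL) injected subplantar into left hind paw under light ether 1 h after dosing, repeated on day 3. Paw volume measured plethysmographically on days 1 and 8; inhibition expressed relative to untreated controls.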

Rattus norvegicus [12] = assay: Antiinflammatory activity in Wistar albino rat assessed as inhibition of formalin-induced paw edema at 20 mg/kg, po administered 1 hr prior to formalin challenge measured after 2 hrs relative to control; type: functional; how it was run: as §2
Rattus norvegicus [13] = assay: Antiinflammatory activity in Wistar albino rat assessed as inhibition of formalin-induced paw edema at 20 mg/kg, po administered 1 hr prior to formalin challenge measured after 4 hrs relative to control; type: functional; how it was run: as §2
Rattus norvegicus [14] = assay: Antiinflammatory activity in Wistar albino rat sub-acute inflammatory model assessed as inhibition of formalin-induced paw edema at 20 mg/kg, po administered 1 hr prior to formalin challenge measured on day 8 relative to control; type: functional; how it was run: as §3
[15] = Acute toxicity in Wistar albino rat after 24 hrs; type: organism-based; conditions: in vivo, read-out: ALD50
How it was run: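 Male Wistar albino rats (180–200 g), fasted 24 h, groups of five; compound given orally in graded doses of 0.1–3.0 g/kg. Mortality recorded at each dose after 24 h to estimate approximate acute lethal dose (ALD50).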

N#Cc1cnn(-c2ccccc2)c1NC(=O)C(=O)NCCc1ccccc1
EC50 (THP-1 [1]): 10 µM

COC(=O)c1nc2c(cnn2-c2ccccc2)c(=O)[nH]1
Activity (SH-SY5Y): inactive
inhibition [2]: 14.2%
IC50 (THP-1 [3]): 20 µM
EC50 (THP-1 [1]): 40 µM
Activity (SH-SY5Y (Homo sapiens)): Active
inhibition [4]: 16.4%
IC50 (THP-1 [5]): 100 µM

Cc1ccc(-c2cc(C(F)(F)F)nn2-c2ccc(S(N)(=O)=O)cc2)cc1 [CELECOXIB]
ED50 (Rattus norvegicus [6]): 15.7 mg/kg
inhibition in vivo at 20 mg/kg (Rattus norvegicus [7]): 56%
Activity (Rattus norvegicus [8]): 0%
inhibition in vivo at 20 mg/kg (Rattus norvegicus [9]): 38%
IC50 (THP-1 [3]): 5 µM
inhibition in vivo at 20 mg/kg (Rattus norvegicus [10]): 46%
inhibition in vivo at 20 mg/kg (Rattus norvegicus [11]): 37%
inhibition in vivo at 20 mg/kg (Rattus norvegicus [12]): 41%
inhibition in vivo at 20 mg/kg (Rattus norvegicus [13]): 47%
inhibition in vivo at 20 mg/kg (Rattus norvegicus [14]): 41%
IC50 (THP-1 [5]): 70 µM

N#Cc1cnn(-c2ccccc2)c1NC(=O)C(=O)NCCCN1CCOCC1
IC50 (THP-1 [3]): 100 µM
EC50 (THP-1 [1]): > 500 µM
IC50 (THP-1 [5]): > 500 µM

N#Cc1cnn(-c2ccccc2)c1NC(=O)C(=O)NC1CCCCC1
IC50 (THP-1 [3]): 250 µM
EC50 (THP-1 [1]): 80 µM
IC50 (THP-1 [5]): > 500 µM

COc1ccc2c(c1)c(CC(=O)O)c(C)n2C(=O)c1ccc(Cl)cc1 [INDOMETHACIN]
Activity (Rattus norvegicus [8]): 100%

C[C@@H](NC(=O)C(=O)Nc1c(C#N)cnn1-c1ccccc1)c1ccccc1
ED50 (Rattus norvegicus [6]): 18.9 mg/kg
LD50 at 24 h [15]: > 300 mg/kg
inhibition in vivo at 20 mg/kg (Rattus norvegicus [7]): 44%
Activity (Rattus norvegicus [8]): 0%
inhibition in vivo at 20 mg/kg (Rattus norvegicus [9]): 56%
inhibition in vivo at 20 mg/kg (Rattus norvegicus [10]): 39%
inhibition in vivo at 20 mg/kg (Rattus norvegicus [11]): 39%
inhibition in vivo at 20 mg/kg (Rattus norvegicus [12]): 36%
inhibition in vivo at 20 mg/kg (Rattus norvegicus [13]): 50%
inhibition in vivo at 20 mg/kg (Rattus norvegicus [14]): 33%

C[C@H](NC(=O)C(=O)Nc1c(C#N)cnn1-c1ccccc1)c1ccccc1
ED50 (Rattus norvegicus [6]): 22.4 mg/kg
LD50 at 24 h [15]: > 300 mg/kg
inhibition in vivo at 20 mg/kg (Rattus norvegicus [7]): 38%
Activity (Rattus norvegicus [8]): 0%
inhibition in vivo at 20 mg/kg (Rattus norvegicus [9]): 37%
inhibition in vivo at 20 mg/kg (Rattus norvegicus [10]): 49%
inhibition in vivo at 20 mg/kg (Rattus norvegicus [11]): 41%
inhibition in vivo at 20 mg/kg (Rattus norvegicus [12]): 32%
inhibition in vivo at 20 mg/kg (Rattus norvegicus [13]): 39%
inhibition in vivo at 20 mg/kg (Rattus norvegicus [14]): 35%
